In brackets after ≈: the same amount, converted by molar mass.
How the values were obtained:
[1] = target: T1, Cannabinoid receptor 1 (Homo sapiens, UniProt P21554); assay: Agonist activity at human CB1 receptor expressed in HEK293 EBNA cells by [35S]GTPgamma binding assay; type: functional, cell-based
[2] = Dissociation constant, pKa of the compound; type: physicochemical
[3] = target: T1, Cannabinoid receptor 1; assay: Displacement of [3H]-CP55,940 from human CB1 receptor expressed in HEK293 cells; type: cell-based
[4] = target: Voltage-gated inwardly rectifying potassium channel KCNH2 (Homo sapiens, UniProt Q12809); assay: Inhibition of human Erg by voltage ion flux electrophysiological assay
[5] = Metabolic stability in human liver microsomes; type: ADME, Microsome; settings: read-out: Stability
[6] = target: T1, Cannabinoid receptor 1; assay: Partial agonist activity at human CB1 receptor expressed in HEK293 EBNA cells by [35S]GTPgamma binding assay; type: functional, cell-based
In short: (§1)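 Membranes from HEK293 EBNA cells stably transfected with cloned human CB1; agonism read out as [35S]GTPγS binding, EC50 determined; Emax expressed relative to Win55,212-2 as reference agonist. Mean of at least 2 independent measurements.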

[7] = target: T1, Cannabinoid receptor 1; assay: Partial agonist activity at human CB1 receptor expressed in HEK293 EBNA cells by [35S]GTPgamma binding assay relative to Win55,212-2; type: functional, cell-based; in short: as §1
[8] = Metabolic stability in rat liver microsomes; type: ADME, Microsome; settings: read-out: Stability
[9] = Apparent permeability across human Caco2 cells; type: ADME, cell-based; settings: Caco-2
[10] = Aqueous solubility of the compound at pH 7.4; type: physicochemical
[11] = Ratio of drug uptake in brain to plasma of Sprague-Dawley rat at 1 mg/kg, sc; type: ADME, organism-based; set-up: dose 1 mg/kg, route subcutaneous; settings: read-out: BPR
[12] = target: Cannabinoid receptor 2 (Homo sapiens, UniProt P34972); assay: Binding affinity to human CB2 receptor
[13] = target: Cannabinoid receptor 1 (Rattus norvegicus) (UniProt P20272); assay: Agonist activity at CB1 receptor in rat brain tissue relative to control; type: functional, tissue-based
[14] = target: Cannabinoid receptor 1 (Rattus norvegicus, UniProt P20272); assay: Agonist activity at CB1 receptor in rat brain tissue; type: functional, tissue-based
Chain of Cannabinoid receptor 1 (Rattus norvegicus, UniProt P20272) (P20272 whole entry): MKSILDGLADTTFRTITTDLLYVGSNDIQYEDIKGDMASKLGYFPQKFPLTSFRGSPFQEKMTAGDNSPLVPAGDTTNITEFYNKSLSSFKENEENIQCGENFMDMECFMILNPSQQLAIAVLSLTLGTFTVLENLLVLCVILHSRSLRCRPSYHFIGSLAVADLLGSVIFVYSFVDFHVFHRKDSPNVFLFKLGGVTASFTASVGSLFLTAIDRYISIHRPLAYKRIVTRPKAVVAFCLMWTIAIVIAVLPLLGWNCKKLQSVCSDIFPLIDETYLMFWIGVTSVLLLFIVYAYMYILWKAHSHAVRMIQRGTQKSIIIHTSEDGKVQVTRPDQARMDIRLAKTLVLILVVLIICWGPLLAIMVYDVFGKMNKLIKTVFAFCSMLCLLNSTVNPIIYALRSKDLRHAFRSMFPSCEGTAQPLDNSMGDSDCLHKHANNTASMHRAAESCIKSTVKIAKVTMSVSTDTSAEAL

Chain of Voltage-gated inwardly rectifying potassium channel KCNH2 (Q12809 whole entry): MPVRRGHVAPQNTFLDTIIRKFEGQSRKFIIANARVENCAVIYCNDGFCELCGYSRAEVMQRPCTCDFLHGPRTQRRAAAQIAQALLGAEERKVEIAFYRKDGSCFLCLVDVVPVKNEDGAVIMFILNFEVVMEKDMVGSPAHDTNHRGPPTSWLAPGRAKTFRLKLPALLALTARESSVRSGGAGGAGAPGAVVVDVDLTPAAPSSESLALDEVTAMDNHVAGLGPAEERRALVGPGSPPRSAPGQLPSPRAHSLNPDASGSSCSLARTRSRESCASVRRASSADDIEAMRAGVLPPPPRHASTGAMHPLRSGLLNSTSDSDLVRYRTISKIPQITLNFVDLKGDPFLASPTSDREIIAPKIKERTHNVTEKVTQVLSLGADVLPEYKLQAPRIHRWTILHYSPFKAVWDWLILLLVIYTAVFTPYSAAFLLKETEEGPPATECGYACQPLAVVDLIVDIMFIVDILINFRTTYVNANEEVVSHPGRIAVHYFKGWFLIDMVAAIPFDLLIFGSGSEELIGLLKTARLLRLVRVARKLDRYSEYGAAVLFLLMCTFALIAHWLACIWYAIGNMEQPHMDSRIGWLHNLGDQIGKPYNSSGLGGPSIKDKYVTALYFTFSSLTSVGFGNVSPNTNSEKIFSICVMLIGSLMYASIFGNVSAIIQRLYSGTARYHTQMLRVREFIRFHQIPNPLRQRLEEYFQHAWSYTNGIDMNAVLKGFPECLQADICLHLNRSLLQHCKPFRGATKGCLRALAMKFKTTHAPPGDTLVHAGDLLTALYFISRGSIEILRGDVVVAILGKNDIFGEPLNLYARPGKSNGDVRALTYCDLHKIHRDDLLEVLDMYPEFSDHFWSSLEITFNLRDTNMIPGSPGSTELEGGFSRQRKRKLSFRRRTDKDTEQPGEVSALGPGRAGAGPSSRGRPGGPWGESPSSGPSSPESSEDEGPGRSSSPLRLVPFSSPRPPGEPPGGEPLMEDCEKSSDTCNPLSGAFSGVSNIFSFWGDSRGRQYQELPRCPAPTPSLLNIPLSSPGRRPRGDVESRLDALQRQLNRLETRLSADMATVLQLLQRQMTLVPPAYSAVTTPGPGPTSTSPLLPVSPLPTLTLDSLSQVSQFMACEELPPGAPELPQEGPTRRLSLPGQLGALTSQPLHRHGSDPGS
Chain of Cannabinoid receptor 2 (P34972 whole entry): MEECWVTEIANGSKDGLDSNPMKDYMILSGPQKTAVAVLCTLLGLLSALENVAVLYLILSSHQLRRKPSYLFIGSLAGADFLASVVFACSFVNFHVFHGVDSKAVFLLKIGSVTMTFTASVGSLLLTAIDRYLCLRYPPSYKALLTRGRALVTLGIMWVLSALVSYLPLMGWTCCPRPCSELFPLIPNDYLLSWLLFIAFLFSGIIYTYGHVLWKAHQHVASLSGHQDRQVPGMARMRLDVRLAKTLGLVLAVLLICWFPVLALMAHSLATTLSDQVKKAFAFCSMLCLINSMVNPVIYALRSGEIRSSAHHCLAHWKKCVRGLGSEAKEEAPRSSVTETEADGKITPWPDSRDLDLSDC
T1 sequence (P21554 whole entry): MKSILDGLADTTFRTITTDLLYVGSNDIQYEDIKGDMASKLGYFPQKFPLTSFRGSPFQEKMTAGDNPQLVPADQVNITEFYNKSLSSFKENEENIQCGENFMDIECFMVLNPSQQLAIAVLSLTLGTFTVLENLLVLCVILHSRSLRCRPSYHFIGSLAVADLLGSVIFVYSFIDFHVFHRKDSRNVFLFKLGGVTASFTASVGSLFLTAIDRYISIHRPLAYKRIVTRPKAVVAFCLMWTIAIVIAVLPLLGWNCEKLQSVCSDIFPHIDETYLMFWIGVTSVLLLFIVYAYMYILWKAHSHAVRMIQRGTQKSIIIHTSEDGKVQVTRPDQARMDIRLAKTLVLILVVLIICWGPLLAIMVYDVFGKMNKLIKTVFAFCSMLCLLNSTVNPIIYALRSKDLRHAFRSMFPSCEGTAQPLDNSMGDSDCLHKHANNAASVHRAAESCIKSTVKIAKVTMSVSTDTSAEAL
Chain of Cannabinoid receptor 1 (Rattus norvegicus) (P20272 whole entry): as the sequence (P20272 whole entry) above

Row | Structure (SMILES) | EC50 [1] | Ki [3] | further results
1 | C=CCn1c2c(c3cc(C(=O)N4CCC(C)CC4)ccc31)CN(Cc1ccccn1)CC2 | 5420 nM |  | 
2 | CCCS(=O)(=O)n1c2c(c3cc(C(=O)N4CCC(C)CC4)ccc31)CN(C1CCOC1)CC2 (stereo not given) |  | 320 nM | pKa [2]: 5.8
3 | CCS(=O)(=O)n1c2c(c3cc(C(=O)N4CCC(C)CC4)ccc31)CN(C1CCCC1)CC2 | 11 nM | 17 nM | 
4 | CC1CCN(C(=O)c2ccc3c(c2)c2c(n3S(=O)(=O)C(C)C)CCN(C3CCOCC3)C2)CC1 | 150 nM | 170 nM | 
5 | CCCn1c2c(c3cc(C(=O)N4CCC(C)CC4)ccc31)CN(C1CCOCC1)CC2 | 103 nM | 58 nM | 
6 | CCS(=O)(=O)n1c2c(c3cc(C(=O)N4CCC(C)CC4)ccc31)CN(C1CCOC1)CC2 (stereo not given) |  | 197 nM | pKa [2]: 5.9; IC50 [4]: 25000 nM
7 | C=CCn1c2c(c3cc(C(=O)N4CCC(C)CC4)ccc31)CN(C1CCCC1)CC2 | 33 nM | 9 nM | microsomal CLint [5]: 93 µL/min/mg
8 | C=CCn1c2c(c3cc(C(=O)N4CCC(C)CC4)ccc31)CN(C1CCCCC1)CC2 | 60 nM | 56 nM | microsomal CLint [5]: 135 µL/min/mg
9 | CCCC(=O)n1c2c(c3cc(C(=O)N4CCC(C)CC4)ccc31)CN(C1CCOCC1)CC2 |  | 102 nM | EC50 [6]: 117 nM; Emax [7]: 17%
10 | CCn1c2c(c3cc(C(=O)N4CCC(C)CC4)ccc31)CN(C1CCCC1)CC2 | 63 nM | 34 nM | 
11 | CCNS(=O)(=O)n1c2c(c3cc(C(=O)N4CCC(C)CC4)ccc31)CN(C1CCOCC1)CC2 |  | 424 nM | 
12 | CCOc1ccc(Cc2nc3cc(N(C)S(=O)(=O)c4cccs4)ccc3n2CC2CCCCC2)nc1 | 6 nM | 3 nM | microsomal CLint [8]: > 300 µL/min/mg; microsomal CLint [5]: > 300 µL/min/mg; Papp [9]: 0.6 ×10⁻⁶ cm/s; solubility [10]: < 10 µg/mL; Kp [11]: 0.07; Ki [12]: 0.56 nM
13 | CC1CCN(C(=O)c2ccc3c(c2)c2c(n3C)CCN(C3CCCC3)C2)CC1 | 77 nM | 32 nM | 
14 | C=CCn1c2c(c3cc(C(=O)N4CCC(C)CC4)ccc31)CN(CC1CCCC1)CC2 | 115 nM |  | microsomal CLint [5]: > 300 µL/min/mg
15 | CC1CCN(C(=O)c2ccc3c(c2)c2c(n3S(=O)(=O)N(C)C)CCN(C3CCCC3)C2)CC1 | 26 nM | 22 nM | 
16 | C=CCn1c2c(c3cc(C(=O)N4CCC(C)CC4)ccc31)CN(Cc1cccnc1)CC2 | > 14000 nM |  | microsomal CLint [5]: > 300 µL/min/mg
17 | C=CCn1c2c(c3cc(C(=O)N4CCC(C)CC4)ccc31)CN(CC1CC1)CC2 | 768 nM | 143 nM | microsomal CLint [8]: > 300 µL/min/mg; microsomal CLint [5]: 66 µL/min/mg; Papp [9]: 3 ×10⁻⁶ cm/s; solubility [10]: 3300 µg/mL (≈ 8430 µM); Emax [13]: 47%; EC50 [14]: 1440 nM; Kp [11]: 0.74; Ki [12]: 14 nM
18 | CCCS(=O)(=O)n1c2c(c3cc(C(=O)N4CCC(C)CC4)ccc31)CN(C1CCOCC1)CC2 | 129 nM | 115 nM | pKa [2]: 7.3; IC50 [4]: 2000 nM
19 | C=CCn1c2c(c3cc(C(=O)N4CCC(C)CC4)ccc31)CN(Cc1ccncc1)CC2 | 1360 nM |  | microsomal CLint [5]: > 300 µL/min/mg

Row | Structure (SMILES) | EC50 [1] | Ki [3] | further results
20 | CCOc1ccc(Cn2c3c(c4cc(C(=O)N5CCC(C)CC5)ccc42)CN(C2CCOCC2)CC3)cc1 | 53 nM | 51 nM | 
21 | C=CCn1c2c(c3cc(C(=O)N4CCC(C)CC4)ccc31)CN(C1CCSC1)CC2 (stereo not given) | 5 nM |  | microsomal CLint [5]: > 300 µL/min/mg
22 | CC1CCN(C(=O)c2ccc3c(c2)c2c(n3S(C)(=O)=O)CCN(C3CCOCC3)C2)CC1 | 473 nM | 239 nM | 
23 | CC1CCN(C(=O)c2ccc3c(c2)c2c(n3C(=O)N(C)C)CCN(C3CCOCC3)C2)CC1 |  | 2380 nM | 
24 | CC1CCN(C(=O)c2ccc3c(c2)c2c(n3S(C)(=O)=O)CCN(C3CCCC3)C2)CC1 | 50 nM | 36 nM | 
25 | C=CCn1c2c(c3cc(C(=O)N4CCC(C)CC4)ccc31)CN(C1CCOCC1)CC2 | 60 nM |  | microsomal CLint [5]: 42 µL/min/mg
26 | C=CCn1c2c(c3cc(C(=O)N4CCC(C)CC4)ccc31)CN(Cc1ccccc1)CC2 | 103 nM |  | microsomal CLint [5]: > 300 µL/min/mg
27 | Cn1c2c(c3cc(C(=O)N4CCCCC4)ccc31)CN(C1CCOCC1)CC2 |  | 226 nM | IC50 [4]: 18000 nM
28 | CC1CCN(C(=O)c2ccc3c(c2)c2c(n3S(=O)(=O)c3ccccc3)CCN(C3CCOCC3)C2)CC1 | 59 nM | 31 nM | 
29 | CC1CCN(C(=O)c2ccc3[nH]c4c(c3c2)CN(C2CCCC2)CC4)CC1 | 4250 nM | 264 nM | 
30 | CC1CCN(C(=O)c2ccc3c(c2)c2c(n3S(=O)(=O)n3ccnc3)CCN(C3CCOCC3)C2)CC1 |  | 592 nM | 
31 | CCCCCCC(C)(C)c1cc(O)c2c(c1)OC(C)(C)[C@@H]1CC=C(C(=O)O)C[C@@H]21 [LENABASUM] |  |  | Kp [11]: 0.3
32 | CCCn1c2c(c3cc(C(=O)N4CCC(C)CC4)ccc31)CN(C1CCCC1)CC2 | 45 nM | 15 nM | 
33 | CCCS(=O)(=O)n1c2c(c3cc(C(=O)N4CCC(C)CC4)ccc31)CN(C1CCCC1)CC2 | 22 nM | 22 nM | 
34 | CC1CCN(C(=O)c2ccc3c(c2)c2c(n3S(=O)(=O)N(C)C)CCN(C3CCOCC3)C2)CC1 | 71 nM | 110 nM | 
35 | CC1CCN(C(=O)c2ccc3c(c2)c2c(n3C)CCN(C3CCOCC3)C2)CC1 |  | 76 nM | IC50 [4]: 2600 nM
36 | CCCCCOc1ccc(C(=O)c2cccc3ccccc23)c2ccccc12 |  |  | solubility [10]: < 10 µg/mL; Kp [11]: 0.04; Ki [12]: 19 nM
37 | CCCCCc1cc(O)c2c(c1)OC(C)(C)[C@@H]1CCC(C)=C[C@@H]21 [DRONABINOL] |  |  | solubility [10]: < 10 µg/mL; Kp [11]: 1

Source: ChEMBL document CHEMBL1949601, “γ-Carbolines: a novel class of cannabinoid agonists with high aqueous solubility and restricted CNS penetration” (Bioorg Med Chem Lett, 2012)
